Laboratory results taken from ChEMBL document CHEMBL1156083, “N,N-Diethyl-4-[(3-hydroxyphenyl)(piperidin-4-yl)amino] benzamide derivatives: the development of diaryl amino piperidines as potent delta opioid receptor agonists with in vivo anti-nociceptive activity in rodent models” (Bioorg Med Chem Lett, 2009).

Assays:
Rattus norvegicus [1] = assay: Antihyperalgesic activity against carrageenan-induced inflammatory hyperalgesia in iv dosed Sprague-Dawley rat after 30 mins; format: functional
Procedure, shortened: (§1)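 Sprague-Dawley rats with carrageenan-induced inflammatory hyperalgesia received the compound intravenously across a dose range of 3 to 30. Antinociceptive reversal was measured 30 min after dosing.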

Mus musculus [2] = assay: Antinociceptive activity against acetic acid-induced writhing response in iv dosed CD1 mouse after 20 mins; format: functional
Procedure, shortened: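 CD1 mice received the compound intravenously at doses of 4 to 25 before the acetic acid-induced abdominal constriction (writhing) test. Writhing inhibition was scored 20 min after dosing and ED₅₀ was taken from the dose-response. A separate arm was pretreated with the delta-selective antagonist naltrindole.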

[3] = Half life in rat; format: ADME, organism-based; settings: in vivo
Mus musculus [4] = assay: Toxicity in CD1 mouse assessed hyperactivity at above 30 umol/kg, iv after 20 mins; format: organism-based; settings: in vivo
[5] = Bioavailability in rat; format: ADME, organism-based; settings: in vivo
Mus musculus [6] = assay: Toxicity in CD1 mouse assessed convulsant activity at 4 to 25 umol/kg, iv after 20 mins; format: organism-based; settings: in vivo
Procedure, shortened: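 CD1 mice were watched for convulsions during the acetic acid writhing experiment, at the intravenous doses used there (4 to 25) and 20 min after dosing.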

Rattus norvegicus [7] = assay: Toxicity in Sprague-Dawley rat assessed convulsant activity at 3 to 30 umol/kg, iv after 30 mins; format: organism-based; settings: in vivo, 0.5 h
Procedure, shortened: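 Sprague-Dawley rats were watched for convulsions during the carrageenan hyperalgesia experiment, at the intravenous doses used there (3 to 30) and 30 min after dosing.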

Rattus norvegicus [8] = assay: Antihyperalgesic activity against carrageenan-induced inflammatory hyperalgesia in Sprague-Dawley rat at 30 umol/kg, iv after 30 mins; format: functional; procedure, shortened: as §1
Rattus norvegicus [9] = assay: Toxicity in Sprague-Dawley rat assessed hyperactivity at above 30 umol/kg, iv after 30 mins; format: organism-based; settings: in vivo, 0.5 h

## CN1CC[C@]23c4c5ccc(O)c4O[C@H]2[C@@H](O)C=C[C@H]3[C@H]1C5 [MORPHINE]
Rattus norvegicus [1]
  Activity: 3.1 µmol/kg
Mus musculus [2]
  Activity: 1.5 µmol/kg

## CCN(CC)C(=O)c1ccc(N(c2cccc(O)c2)C2CCN(CCc3ccccc3)CC2)cc1
[3]
  half-life: 48 min
Mus musculus [4]
  Activity: Non-toxic
[5]
  bioavailability: 25%
Mus musculus [6]
  Activity: Non-toxic
Rattus norvegicus [7]
  Activity: Non-toxic
Rattus norvegicus [1]
  Activity: Dose-dependent effect
Rattus norvegicus [1]; Rattus norvegicus, Sprague-Dawley, iv, 0.5 h
  ED50: 17.5 µmol/kg
Rattus norvegicus [8]
  Activity: 60%
Rattus norvegicus [9]
  Activity: Non-toxic
